Assays:
Assay type in all cases: functional
[1] = Growth inhibition of human SKOV3 cells assessed as cell growth at 10^-7 M incubated for 48 hrs by sulforhodamine B assay; conditions: SK-OV-3, 48 h, read-out: Activity
[2] = Growth inhibition of human BT549 cells incubated for 48 hrs by sulforhodamine B assay; conditions: BT-549, 48 h
How it was run: (§1)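 Five-dose assay: five concentrations from 10-fold or ½-log serial dilutions. Cells are plated at 5,000–40,000 per well according to doubling time, grown 24 h, then exposed 48 h at 37 °C, 5% CO₂. Fixed with cold 50% TCA (final addition) for 60 min at 4 °C and stained with 0.4% SRB in 1% acetic acid. Bound dye is solubilized in 10 mM Tris base and read at 515 nm. GI₅₀ is where [(Ti−Tz)/(C−Tz)]×100 = 50, with a time-zero plate as Tz.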

HT-29 = assay: Growth inhibition of human HT-29 cells assessed as cell growth at 10^-7 M incubated for 48 hrs by sulforhodamine B assay; conditions: HT-29, 48 h, read-out: Activity
T47D = assay: Growth inhibition of human T47D cells assessed as cell growth at 10^-5 M incubated for 48 hrs by sulforhodamine B assay; conditions: read-out: Activity
NCI-H460 = assay: Growth inhibition of human NCI-H460 cells assessed as cell growth at 10^-6 M incubated for 48 hrs by sulforhodamine B assay; conditions: NCI-H460, 48 h, read-out: Activity
Malme-3M = assay: Growth inhibition of human MALME-3M cells assessed as cell growth at 10^-5 M incubated for 48 hrs by sulforhodamine B assay; conditions: read-out: Activity
MDA-MB-231 = assay: Growth inhibition of human MDA-MB-231 cells assessed as cell growth at 10^-7 M incubated for 48 hrs by sulforhodamine B assay; conditions: MDA-MB-231, 48 h, read-out: Activity
NCI-H322M [3] = assay: Growth inhibition of human NCI-H322M cells assessed as cell growth at 10^-4 M incubated for 48 hrs by sulforhodamine B assay; conditions: read-out: Activity
[4] = Growth inhibition of human SW620 cells assessed as cell growth at 10^-4 M incubated for 48 hrs by sulforhodamine B assay; conditions: SW-620, 48 h, read-out: Activity
[5] = Growth inhibition of human SNB19 cells assessed as cell growth at 10^-7 M incubated for 48 hrs by sulforhodamine B assay; conditions: SNB-19, 48 h, read-out: Activity
NCI-H522 = assay: Growth inhibition of human NCI-H522 cells assessed as cell growth at 10^-6 M incubated for 48 hrs by sulforhodamine B assay; conditions: NCI-H522, 48 h, read-out: Activity
[6] = Growth inhibition of human COLO205 cells assessed as cell growth at 10^-8 M incubated for 48 hrs by sulforhodamine B assay; conditions: COLO 205, 48 h, read-out: Activity
How it was run: (§2)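 Cells seeded at 5,000–40,000/well according to doubling time and preincubated 24 h at 37 °C, 5% CO2. Time-zero plates were TCA-fixed. DMSO concentrate was diluted in medium with 50 µg/ml gentamicin to give five concentrations (10-fold or ½ log steps), then exposed 48 h. Cells were TCA-fixed, stained with 0.4% SRB and read at 515 nm. Percent growth was taken against time-zero and control; GI50, TGI and LC50 derived.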

NCI-H322M [7] = assay: Growth inhibition of human NCI-H322M cells incubated for 48 hrs by sulforhodamine B assay
How it was run: (§3)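 Cells were plated at 5,000–40,000 per well according to doubling time and preincubated 24 h at 37 °C in 5% CO2; time-zero plates were then TCA-fixed. Five concentrations (10-fold or ½-log dilutions, DMSO stock) were incubated 48 h. Cells were TCA-fixed, stained with 0.4% SRB and read at 515 nm. GI50 was taken where [(Ti−Tz)/(C−Tz)]×100 = 50.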

SK-MEL-28 = assay: Growth inhibition of human SK-MEL-28 cells assessed as cell growth at 10^-6 M incubated for 48 hrs by sulforhodamine B assay; conditions: SK-MEL-28, 48 h, read-out: Activity
KM12 = assay: Growth inhibition of human KM12 cells incubated for 48 hrs by sulforhodamine B assay; conditions: KM12, 48 h; how it was run: as §3
[8] = Growth inhibition of human leukemia cells incubated for 48 hrs by sulforhodamine B assay; conditions: Leukemia cell; for CC50: read-out: LC50 (the source's name)
786-0 = assay: Growth inhibition of human 786-0 cells assessed as cell growth at 10^-7 M incubated for 48 hrs by sulforhodamine B assay; conditions: 786-0, 48 h, read-out: Activity; how it was run: as §1
SK-MEL-2 = assay: Growth inhibition of human SK-MEL-2 cells assessed as cell growth at 10^-5 M incubated for 48 hrs by sulforhodamine B assay; conditions: SK-MEL-2, 48 h, read-out: Activity
[9] = Growth inhibition of human RPMI8226 cells assessed as cell growth at 10^-5 M incubated for 48 hrs by sulforhodamine B assay; conditions: RPMI-8226, 48 h, read-out: Activity
[10] = Growth inhibition of human COLO205 cells assessed as cell growth at 10 uM incubated for 48 hrs by sulforhodamine B assay; conditions: COLO 205, 48 h, read-out: Activity
How it was run: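 Primary screen at one dose (10 µM) across 60 human cancer cell lines. Readout was growth percent relative to untreated control and time-zero.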

[11] = Growth inhibition of human OVCAR3 cells assessed as cell growth at 10^-4 M incubated for 48 hrs by sulforhodamine B assay; conditions: OVCAR-3, 48 h, read-out: Activity
[12] = Growth inhibition of human SNB75 cells incubated for 48 hrs by sulforhodamine B assay; conditions: SNB-75, 48 h; how it was run: as §3
[13] = Growth inhibition of human HCT15 cells assessed as cell growth at 10^-6 M incubated for 48 hrs by sulforhodamine B assay; conditions: HCT-15, 48 h, read-out: Activity; how it was run: as §2
MDA-MB-435 = assay: Growth inhibition of human MDA-MB-435 cells assessed as cell growth at 10^-6 M incubated for 48 hrs by sulforhodamine B assay; conditions: MDA-MB-435, 48 h, read-out: Activity
K562 = assay: Growth inhibition of human K562 cells assessed as cell growth at 10^-5 M incubated for 48 hrs by sulforhodamine B assay; conditions: K562, 48 h, read-out: Activity
[14] = Growth inhibition of human SNB75 cells assessed as cell growth at 10^-5 M incubated for 48 hrs by sulforhodamine B assay; conditions: SNB-75, 48 h, read-out: Activity
[15] = read-out: LC50 (the source's name)
[16] = read-out: pLC50 (the source's name) (converted)

Compound: Fc1ccc(-c2nc(Nc3ccc(-c4nc5ccccc5[nH]4)cc3)nc(N3CCOCC3)n2)cc1
- growth at 0.1 µM [1]: 98%
- GI50 ([2]; read-out: GI50): 1.74 µM
- TGI ([2]; read-out: TGI): 4.07 µM
- GI50 ([2]; read-out: pGI50 (converted)): 1.74 µM
- TGI ([2]; read-out: pTGI (converted)): 4.07 µM
- growth at 0.1 µM (HT-29): 96%
- growth at 10 µM (T47D): -50%
- growth at 1 µM (NCI-H460): 97%
- growth at 10 µM (Malme-3M): -71%
- growth at 0.1 µM (MDA-MB-231): 86%
- growth at 100 µM (NCI-H322M [3]): 9%
- growth at 100 µM [4]: -44%
- growth at 0.1 µM [5]: 97%
- growth at 1 µM (NCI-H522): 97%
- growth at 0.01 µM [6]: 100%
- GI50 (NCI-H322M [7]; read-out: GI50): 3.62 µM
- CC50 (NCI-H322M [7]; [15]): > 100 µM
- TGI (NCI-H322M [7]; read-out: TGI): > 100 µM
- GI50 (NCI-H322M [7]; read-out: pGI50 (converted)): 3.63 µM
- CC50 (NCI-H322M [7]; [16]): > 100 µM
- TGI (NCI-H322M [7]; read-out: pTGI (converted)): > 100 µM
- growth at 1 µM (SK-MEL-28): 84%
- GI50 (KM12; read-out: GI50): 2.06 µM
- CC50 (KM12; [15]): > 100 µM
- TGI (KM12; read-out: TGI): 5.69 µM
- GI50 (KM12; read-out: pGI50 (converted)): 2.04 µM
- CC50 (KM12; [16]): > 100 µM
- TGI (KM12; read-out: pTGI (converted)): 5.62 µM
- GI50 [8]: 2.02 µM
- TGI [8]: 6.11 µM
- CC50 [8]: > 100 µM
- growth at 0.1 µM (786-0): 97%
- growth at 10 µM (SK-MEL-2): -35%
- growth at 10 µM [9]: -17%
- growth at 10 µM [10]: -43.7%
- growth at 100 µM [11]: -45%
- GI50 ([12]; read-out: GI50): 1.8 µM
- CC50 [12, 15]: > 100 µM
- TGI ([12]; read-out: TGI): 10.5 µM
- GI50 ([12]; read-out: pGI50 (converted)): 1.82 µM
- CC50 [12, 16]: > 100 µM
- TGI ([12]; read-out: pTGI (converted)): 10.5 µM
- growth at 1 µM [13]: 74%
- growth at 1 µM (MDA-MB-435): 95%
- growth at 10 µM (K562): -31%
- growth at 10 µM [14]: 1%

Compound: c1ccc2[nH]c(-c3ccc(Nc4nc(N5CCCCC5)nc(N5CCOCC5)n4)cc3)nc2c1
- growth at 0.1 µM [1]: 101%
- GI50 ([2]; read-out: GI50): 2.07 µM
- CC50 [2, 15]: 92.7 µM
- TGI ([2]; read-out: TGI): 5.2 µM
- GI50 ([2]; read-out: pGI50 (converted)): 2.09 µM
- CC50 [2, 16]: 93.3 µM
- TGI ([2]; read-out: pTGI (converted)): 5.25 µM
- growth at 0.1 µM (HT-29): 105%
- growth at 10 µM (T47D): -46%
- growth at 1 µM (NCI-H460): 98%
- growth at 10 µM (Malme-3M): -80%
- growth at 0.1 µM (MDA-MB-231): 98%
- growth at 100 µM (NCI-H322M [3]): 10%
- growth at 100 µM [4]: -53%
- growth at 0.1 µM [5]: 98%
- growth at 1 µM (NCI-H522): 94%
- growth at 0.01 µM [6]: 99%
- GI50 (NCI-H322M [7]; read-out: GI50): 4.72 µM
- CC50 (NCI-H322M [7]; [15]): > 100 µM
- TGI (NCI-H322M [7]; read-out: TGI): > 100 µM
- GI50 (NCI-H322M [7]; read-out: pGI50 (converted)): 4.68 µM
- CC50 (NCI-H322M [7]; [16]): > 100 µM
- TGI (NCI-H322M [7]; read-out: pTGI (converted)): > 100 µM
- growth at 1 µM (SK-MEL-28): 87%
- GI50 (KM12; read-out: GI50): 2.85 µM
- CC50 (KM12; [15]): > 100 µM
- TGI (KM12; read-out: TGI): 9.54 µM
- GI50 (KM12; read-out: pGI50 (converted)): 2.82 µM
- CC50 (KM12; [16]): > 100 µM
- TGI (KM12; read-out: pTGI (converted)): 9.55 µM
- GI50 [8]: 2.37 µM
- TGI [8]: 6.5 µM
- CC50 [8]: > 100 µM
- growth at 0.1 µM (786-0): 97%
- growth at 10 µM (SK-MEL-2): -38%
- growth at 10 µM [9]: -19%
- growth at 10 µM [10]: -61.3%
- growth at 100 µM [11]: -49%
- GI50 ([12]; read-out: GI50): 2.1 µM
- CC50 [12, 15]: > 100 µM
- TGI ([12]; read-out: TGI): 16.9 µM
- GI50 ([12]; read-out: pGI50 (converted)): 2.09 µM
- CC50 [12, 16]: > 100 µM
- TGI ([12]; read-out: pTGI (converted)): 17 µM
- growth at 1 µM [13]: 87%
- growth at 1 µM (MDA-MB-435): 95%
- growth at 10 µM (K562): -21%
- growth at 10 µM [14]: 10%
